# From PubChem
# TDP2 inh: blocks human TDP2 phosphodiesterase activity. O95551. recombinant TDP2, T5PNP hydrolysis, p-nitrophenol absorbance 415 nm. inhibition, % at 12.8 µM. actives 0.34% (n = 370,000). AID 720702;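 active means inhibition above the mean of all tested compounds plus 3 SD, set per campaign, cut at about 25% in these data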;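 further: 0% = DMSO with enzyme and 100% = buffer with substrate but no TDP2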
#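 System: recombinant human TDP2 / Amount: 120 nM TDP2 per well / Also added: 5 mM T5PNP chromogenic substrate / Doses: 12.8 µM single point, 1% DMSO / Incubation: 2 h at 37 °C / Detection: p-Nitrophenol epi absorbance / Evaluation: % inhibition relative to enzyme-containing and enzyme-free wells / Repeats: singlicate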
# PP5 primary: inhibitors of human protein phosphatase 5 (PP5). P53041. purified PP5c, OMFP substrate fluorescence. inhibition, % at 6.7 µM. actives 0.18% (n = 320,000);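 active means inhibition above the campaign's mean inhibition across all tested compounds plus 3 SD, cut at about 9.5% in these data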;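 further: 0% = DMSO only and 100% = 100 µM cantharidin control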
# Apaf-1 inh: inhibitors of human Apaf-1 apoptosome; O14727; reconstituted apoptosome caspase-3 activity, DEVD-Rh110 fluorescence; inhibition, % at 20 µM; actives 0.71% (n = 330,000); AID 489030; active means inhibition of at least 40% at 20 µM;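 further: plate controls were DMSO wells for no effect and DEVD-CHO caspase inhibitor wells for full effect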
#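 System: Apoptosome proteins | Medium: Hepes pH 7.5 with detergent and BSA | Also added: Cytochrome c trigger plus (Z-DEVD)2-Rh110 caspase-3 substrate | Incubation: 30 min compound preincubation, 50 min activation, room temperature | Detection: Rhodamine 110 fluorescence at Ex 480/Em 540 nm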
# GSTO1 inh: counter-screen for RBBP9 inhibitors: inhibitors of human GSTO1. actives 1.1% (n = 300,000). inhibition, % at 5.96 µM. P78417. recombinant GSTO1, activity-based probe fluorescence polarization;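 active means inhibition above the campaign mean inhibition plus 3 SD, cut at about 35% in these data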;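 further: 0% = GSTO1-1 with DMSO and 100% = wells lacking GSTO1-1 enzyme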
# Target sequence (P78417 whole entry, looked up): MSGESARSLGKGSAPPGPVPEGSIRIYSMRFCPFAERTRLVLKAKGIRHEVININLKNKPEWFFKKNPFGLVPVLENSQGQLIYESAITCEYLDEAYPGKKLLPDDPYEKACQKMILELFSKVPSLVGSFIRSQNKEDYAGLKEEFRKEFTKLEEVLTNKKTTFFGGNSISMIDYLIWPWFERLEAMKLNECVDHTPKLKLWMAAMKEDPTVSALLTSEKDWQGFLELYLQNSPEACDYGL
# PP1 counter: PP1-alpha (human) inhibition in PP5 counter-screen. P62136. purified PP1alpha, OMFP fluorescence. inhibition, % at 6.7 µM. actives 0.9% (n = 320,000);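 active means inhibition above the mean inhibition of all tested compounds plus 3 SD, computed separately for each screening campaign, cut at about 15% in these data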
# GSTO1 confirm: confirmation of human GSTO1 inhibitors; recombinant GSTO1, probe fluorescence polarization; shares compounds with GSTO1 inh; inhibition, % at 5.96 µM; actives 54% (n = 2,400);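 active means inhibition above the primary screen's cutoff, its mean inhibition plus 3 SD, cut at about 35% in these data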;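 further: loss of polarization as inhibitors block binding of rhodamine sulfonate ester activity probe; 0% = GSTO1 with DMSO and 100% = wells lacking GSTO1 enzyme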
# GSTO1 recomb ABPP: inhibitors of recombinant human GSTO1; shares compounds with GSTO1 inh; gel ABPP SE-Rh probe fluorescence; inhibition, % at 1 µM; actives 30% (n = 130); AID 463110;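 active means inhibition of the enzyme GSTO1 above about 75%, limit read from the data; inactive means inhibition below that limit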
# * marks the source's active call; other numbers are inactive results; . = no result shown. A selection: hits, their analogues and other compounds. The true share with any hit is near 2.1%.
SMILES,TDP2 inh,PP5 primary,Apaf-1 inh,GSTO1 inh,PP1 counter,GSTO1 confirm,others
CC(C)c1onc(C(=O)NCc2cccs2)c1[N+](=O)[O-],6,2,1,41*,4,33,
Cc1ccc(NC2=C(Cl)C(=O)c3ccccc3C2=O)cc1,8,1,.,85*,1,85*,
Cc1cc(C(=O)NNC(=O)c2cccc(Cl)c2)no1,-13,-1,-9,-8,-3,.,
CCC1Nc2ncnc(N3CCc4ccccc4C3)c2N(Cc2ccc(Cl)cc2)C1=O (centres undefined),-14,.,36,.,.,.,
CCS(=O)(=O)Nc1ccc2c(c1)C(=O)N(C)[C@@H]1CC[C@H](CC(=O)NCCOC)O[C@H]1CO2,5,.,.,.,.,.,
CCOc1ccc(-c2nc(CCl)cs2)cc1,-7,3,-1,79*,-3,93*,GSTO1 recomb ABPP=69
CC1=CC(C)(C)N(C(=O)CCl)c2ccccc21,-10,3,9,65*,0,58*,GSTO1 recomb ABPP=31
Cc1cc(C)c(S(=O)(=O)Nc2cc(SCC(=O)O)c(O)c3ccccc23)cc1C,.,5,.,90*,2,5,
COC(=O)[C@]1(C)CN(C(=O)OC(C)(C)C)C2=C1C(=O)C[C@](C)(C(=O)OC(C)(C)C)C2,8,.,.,.,.,.,
NC(=O)N/N=C/c1coc2ccc(O)cc2c1=O,10,1,5,70*,-3,20,
C[C@@H]1O[C@@H](Oc2c(-c3cc(O)c(O)c(O)c3)oc3cc(O)cc(O)c3c2=O)[C@H](O)[C@H](O)[C@H]1O,-8,2,-3,54*,4,16,
Cc1ccc(C(=O)CSc2nnc(CNc3nc(-c4ccccc4)cs3)n2C)cc1,-10,5,25,37*,4,.,
Cc1ccc(CNC(=O)c2ccc(N3CCC4(CC3)CC(c3cccc(Br)c3)=NO4)c(NC(=O)c3ccco3)c2)cc1,-3,0,5,-13,12,.,
Nc1c(O)cccc1C(=O)O,20,8,53*,76*,1,.,
COc1cc(OC)c(OC)cc1CN1CCCC(C(=O)N2CCCCC2)C1 (centres undefined),9,3,12,-3,0,.,
O=C(CCl)N1c2ccccc2CCc2ccccc21,-7,1,-4,69*,-1,85*,GSTO1 recomb ABPP=50
CC(C)=CCc1c(O)c(CC=C(C)C)c2c(c1O)-c1cc(O)c(O)cc1CC2,.,6,19,39*,-4,-7,
O=C(NCCN1C(=O)S/C(=C\c2ccc(OC(F)F)cc2)C1=O)C1=COCCO1,.,-1,4,9,2,.,
Cc1ccc(C(=O)C2=C(O)C(=O)N(CC3CCCO3)C2c2ccccc2F)o1 (centres undefined),11,4,5,3,0,.,
COc1ccc(C(CCN(Cc2ccc(OC)c(OC)c2)C(C)=O)c2ccccc2)cc1 (centres undefined),5,0,-6,0,2,.,
CCc1cc[n+](-c2nc3ccccc3nc2C(=C=[N-])C#N)cc1,-5,1,4,63*,2,32,
COc1ccccc1Oc1c(C)oc2c(CN3CCN(CCO)CC3)c(O)ccc2c1=O,3,3,9,67*,1,8,
O=C(N/N=C/c1ccc(-c2ccc([N+](=O)[O-])cc2)o1)c1cccnc1,-21,3,-17,-2,0,.,
Cc1ccc2nc(N(CCCN(C)C)C(=O)CCc3ccccc3)sc2c1,-7,2,.,-1,0,.,
CCOc1ccc(/C(O)=C2/C(=O)C(=O)N(c3cc(C)on3)C2c2ccc(C(=O)OC)cc2)cc1 (centres undefined),10,-1,3,44*,8,0,
